Columns and labels:
[1] = test system: Tlr4-/- BMDMs; experiment: RNAseq of Tlr4-/- BMDMs; type: cell-based, mouse; details: GM 8 mM, 24 h, n = 3
Summary of the method: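 BMDMs were differentiated 6 days from mouse bone marrow with GM-CSF or L929 supernatant at 800,000 cells/well, switched to serum-free IMDM and stimulated 24 h; MDP 0.4 mM was run alongside. Total RNA was extracted for RNAseq. Differentially expressed genes were called at p < 0.01 and logFC > 1 and plotted as mean heatmaps; n = 3.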

[2] = test system: IRF signaling in RAW-Dual Tlr4-/- cells; experiment: RAW-Dual Tlr4-/- IRF reporter; type: cell-based, mouse; details: 24 h
Summary of the method: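 RAW-Dual Tlr4-/- cells were seeded at 100,000 cells/well without selection antibiotics, 24 h before a 24 h exposure to test compounds. IRF-driven secreted luciferase was measured by mixing 20 µL supernatant with 50 µL Quanti-Luc 4 and reading luminescence immediately.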

[3] = test system: NF-κB p65 and MAPK p38 phosphorylation in WT BMDMs; experiment: Immunoblot of p65 and p38 phosphorylation in WT BMDMs; type: cell-based, mouse; details: GM 5 mM
Summary of the method: (§1)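 Bone-marrow macrophages from WT or Tlr4-/- C57BL/6J mice were stimulated directly with 5 mM test compound or 500 ng/mL LPS. Cells were lysed in Tris/SDS/Triton buffer with protease and phosphatase inhibitors plus 10 mM DTT and boiled, then run on SDS-PAGE and transferred to PVDF. Blots were probed with rabbit antibodies to total or phospho-p65, total or phospho-p38 and GAPDH (1:1000, 4 °C overnight), then HRP anti-rabbit (1:5000).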

[4] = biological target: mTLR4/mMD2 (K263A / wt) (Mus musculus, UniProt Q9JHF9+Q9QUK6, K263A); experiment: NF-κB SEAP in HEK-Blue Null1, mTLR4 K263A / mMD2 wt; type: cell-based; details: GM 0.4, 0.2 mM, 24 h
Summary of the method: (§2)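 Point mutants of mTLR4 or mMD2 were made by site-directed mutagenesis. HEK-Blue Null1 cells were co-transfected by lipofection for 16 h with 500 ng total of mTLR4 and Myc-tagged mMD2 plasmids (1:1); mock wells received lipofection reagent only. After a medium change the next day, cells were treated for 24 h. NF-κB SEAP was measured and normalised to water-treated samples; data are mean ± s.e.m., n = 3.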

[5] = test system: NF-κB signaling in RAW-Dual WT cells; experiment: RAW-Dual WT NF-κB reporter; type: cell-based, mouse; details: 24 h
Summary of the method: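 RAW-Dual cells (WT or Tlr4-/-) were seeded at 100,000 cells/well in complete DMEM without selection antibiotics, 24 h before treatment. Test compounds were added for 24 h (n = 3). NF-κB-driven SEAP was read by mixing supernatant 1:4 with Quanti-Blue, incubating 6 h at 37 °C and measuring absorbance at 620 nm, blanked against water-treated wells.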

[6] = biological target: NOD1 (Homo sapiens, UniProt Q9Y239); experiment: HEK-Blue NOD1 SEAP reporter assay; type: cell-based; details: GM, M 20 μM; 18 h
Summary of the method: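 HEK-Blue hNod1 or hNod2 cells were seeded at 50,000 cells/well in DMEM/10% FBS without selection antibiotics and stimulated at once for 18 h (n = 3). Supernatant was mixed 1:4 with Quanti-Blue and incubated 6 h at 37 °C, and absorbance was read at 620 nm. Values were blanked against water-treated wells, and the respective parental Null cell readouts were subtracted.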

[7] = test system: murine bone marrow-derived dendritic cells (cDC2); experiment: CD80/86 surface expression in cDC2s of BMDCs; type: cell-based, mouse; details: 50, 100, 200 μM, 18 h
Summary of the method: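 Bone marrow from femur and tibia of C57BL/6J female mice was red-cell-lysed and plated at 2,000,000 cells/mL in medium with FLT3 ligand-containing supernatant, with feeding on days 3 and 6. DCs were reseeded at 2,000,000 cells/well and stimulated 18 h. Cells were Fc-blocked, stained with anti-CD80, anti-CD86 and live/dead dye, and analysed by flow cytometry as MFI in gated cDC2s.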

[8] = test system: WT mice sera; experiment: Multiplex immunoassay of serum cytokines and chemokines in mice; type: in vivo, mouse; details: GM 10 mg/kg i.p. daily, no DSS
Summary of the method: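 Mice received daily intraperitoneal injections, with PBS (5 mL/kg) as vehicle. Serum was analysed with a bead-based inflammatory cytokine/chemokine panel according to the kit protocol, read on a flow cytometer with a high-throughput sampler.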

[9] = biological target: mTLR4/mMD2 (wt / F126A) (Mus musculus, UniProt Q9JHF9+Q9QUK6, F126A); experiment: NF-κB SEAP in HEK-Blue Null1, mTLR4 wt / mMD2 F126A; type: cell-based; details: GM 0.4, 0.2 mM; LPS 100 ng/mL; 24 h
Summary of the method: as §2

[10] = test system: RAW264.7 cells; experiment: Cytokine expression in RAW264.7 macrophages; type: cell-based, mouse; details: GM 1-4 mM, M 4 mM, 24 h
Summary of the method: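 RAW264.7 cells were kept in high-glucose IMDM with HEPES, 5% heat-inactivated FBS and penicillin/streptomycin at 37 °C, 5% CO2. They were exposed to test compounds for 24 h (n = 4). Total RNA was extracted with a column kit, and TNF-α and IL-6 transcripts were quantified by RT-qPCR using the 2-ΔΔCt method, normalised to β-act.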

[11] = biological target: mTLR4/mMD2 (wt / F119A) (Mus musculus, UniProt Q9JHF9+Q9QUK6, F119A); experiment: NF-κB SEAP in HEK-Blue Null1, mTLR4 wt / mMD2 F119A; type: cell-based; details: GM 0.4, 0.2 mM, 24 h
Summary of the method: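 Site-directed mTLR4 or mMD2 variants were made by mutagenesis. HEK-Blue Null1 cells were co-transfected 16 h with 500 ng mTLR4 and mMD2-Myc plasmids (1:1) by lipofection; mock cells got water/Lipofectamine. After a medium change, cells were treated 24 h. Supernatant SEAP was measured with Quanti-Blue (37 °C, 6 h, A620), normalized to H2O-treated cells; mean ± s.e.m., n = 3.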

[12] = test system: WT BMDMs; experiment: Cytokine secretion by WT BMDMs; type: cell-based, mouse; details: GM 4 mM, PB-resin, 24 h
Summary of the method: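 Bone-marrow macrophages were derived from female C57BL/6J mice (GM-CSF or L929 supernatant, 6 days) and moved to serum-free IMDM. They were given 4 mM test compound or 100 ng/mL LPS for 24 h, each either untreated or first neutralised with polymyxin B resin. Supernatants were cleared at 16,000 × g and TNF-α was measured by sandwich ELISA, with samples prediluted in 1% BSA/PBS when needed.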

[13] = biological target: mTLR4 (Mus musculus, UniProt Q9JHF9+Q9QUK6); experiment: HEK-Blue mTLR4 SEAP reporter assay; type: cell-based; details: 24 h
[14] = test system: NF-κB p65 and MAPK p38 phosphorylation in Tlr4-/- BMDMs; experiment: Immunoblot of p65 and p38 phosphorylation in Tlr4-/- BMDMs; type: cell-based, mouse; details: GM 5 mM
Summary of the method: as §1

[15] = test system: IRF signaling in RAW-Dual WT cells; experiment: RAW-Dual WT IRF reporter; type: cell-based, mouse; details: 24 h

Chain of mTLR4 (Q9QUK6 26-835): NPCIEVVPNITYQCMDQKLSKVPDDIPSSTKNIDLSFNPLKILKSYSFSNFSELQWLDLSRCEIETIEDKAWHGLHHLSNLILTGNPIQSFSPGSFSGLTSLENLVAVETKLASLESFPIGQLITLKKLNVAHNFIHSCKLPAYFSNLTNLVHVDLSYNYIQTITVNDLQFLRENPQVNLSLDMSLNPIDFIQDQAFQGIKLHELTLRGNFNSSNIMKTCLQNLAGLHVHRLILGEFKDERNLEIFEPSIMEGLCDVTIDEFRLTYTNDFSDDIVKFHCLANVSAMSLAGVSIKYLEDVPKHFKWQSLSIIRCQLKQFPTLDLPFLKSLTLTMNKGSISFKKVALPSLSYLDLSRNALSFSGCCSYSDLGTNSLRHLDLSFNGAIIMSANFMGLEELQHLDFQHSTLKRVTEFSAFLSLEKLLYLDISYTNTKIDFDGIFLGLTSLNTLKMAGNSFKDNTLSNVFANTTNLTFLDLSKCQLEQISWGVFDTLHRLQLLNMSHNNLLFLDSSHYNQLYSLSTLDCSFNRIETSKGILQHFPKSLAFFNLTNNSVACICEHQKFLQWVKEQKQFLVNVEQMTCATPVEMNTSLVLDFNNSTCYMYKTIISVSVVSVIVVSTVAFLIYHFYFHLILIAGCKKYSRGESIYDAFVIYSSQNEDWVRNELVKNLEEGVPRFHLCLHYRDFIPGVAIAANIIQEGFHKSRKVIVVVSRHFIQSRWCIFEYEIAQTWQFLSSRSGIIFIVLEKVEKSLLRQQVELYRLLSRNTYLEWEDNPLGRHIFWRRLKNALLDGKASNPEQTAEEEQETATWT
Chain of mTLR4 (Q9JHF9 19-160): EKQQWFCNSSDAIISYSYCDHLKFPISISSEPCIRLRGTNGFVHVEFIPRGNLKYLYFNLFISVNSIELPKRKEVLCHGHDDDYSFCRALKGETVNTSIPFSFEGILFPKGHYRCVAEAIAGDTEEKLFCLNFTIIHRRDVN
Chain of mTLR4/mMD2 (K263A / wt) (Q9QUK6 26-835 K263A): as the sequence (Q9QUK6 26-835) above, with K238A counted along it
Chain of mTLR4/mMD2 (K263A / wt) (Q9JHF9 19-160): as the sequence (Q9JHF9 19-160) above
Chain of NOD1 (Q9Y239 whole entry): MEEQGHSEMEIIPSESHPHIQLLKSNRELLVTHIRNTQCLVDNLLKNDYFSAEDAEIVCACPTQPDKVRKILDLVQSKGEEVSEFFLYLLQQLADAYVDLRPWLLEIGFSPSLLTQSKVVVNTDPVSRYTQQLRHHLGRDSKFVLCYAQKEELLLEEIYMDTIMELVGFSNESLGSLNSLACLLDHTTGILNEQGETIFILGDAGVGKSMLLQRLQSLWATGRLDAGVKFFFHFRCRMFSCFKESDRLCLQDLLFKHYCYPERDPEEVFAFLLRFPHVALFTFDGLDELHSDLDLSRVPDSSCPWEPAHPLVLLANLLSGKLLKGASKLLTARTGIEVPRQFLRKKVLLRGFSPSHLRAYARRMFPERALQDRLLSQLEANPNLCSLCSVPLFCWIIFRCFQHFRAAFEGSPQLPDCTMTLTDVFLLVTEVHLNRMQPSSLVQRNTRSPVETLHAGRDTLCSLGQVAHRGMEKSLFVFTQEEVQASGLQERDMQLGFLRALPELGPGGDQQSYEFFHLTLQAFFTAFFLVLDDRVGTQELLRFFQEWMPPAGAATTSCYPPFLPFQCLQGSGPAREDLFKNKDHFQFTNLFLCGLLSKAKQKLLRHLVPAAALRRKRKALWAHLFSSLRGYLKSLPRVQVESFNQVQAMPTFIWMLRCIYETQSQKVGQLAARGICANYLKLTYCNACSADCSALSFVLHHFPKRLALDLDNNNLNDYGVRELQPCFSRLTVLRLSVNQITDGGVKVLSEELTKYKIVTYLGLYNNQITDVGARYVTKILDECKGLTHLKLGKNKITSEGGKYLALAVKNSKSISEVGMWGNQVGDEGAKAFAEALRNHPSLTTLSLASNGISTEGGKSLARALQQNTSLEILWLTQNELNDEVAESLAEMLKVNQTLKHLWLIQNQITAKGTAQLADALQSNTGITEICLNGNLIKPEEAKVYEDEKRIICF
Chain of mTLR4/mMD2 (wt / F119A) (Q9QUK6 26-835): as the sequence (Q9QUK6 26-835) above
Chain of mTLR4/mMD2 (wt / F119A) (Q9JHF9 19-160 F119A): as the sequence (Q9JHF9 19-160) above, with F101A counted along it
Chain of mTLR4/mMD2 (wt / F126A) (Q9QUK6 26-835): as the sequence (Q9QUK6 26-835) above
Chain of mTLR4/mMD2 (wt / F126A) (Q9JHF9 19-160 F126A): as the sequence (Q9JHF9 19-160) above, with F108A counted along it

CC(=O)N[C@H]1[C@H](O[C@H]2[C@H](O[C@H](C)C(=O)O)[C@@H](NC(C)=O)C(O)O[C@@H]2CO)O[C@H](CO)[C@@H](O)[C@@H]1O (stereo partly drawn) [GM, N-acetylglucosamine-β−1,4-N-acetylmuramic acid]
Cytokine and chemokine genes by RNAseq, Tlr4-/- BMDMs [1]: fails to induce the expression of these genes | IRF signaling in RAW-Dual Tlr4-/- cells (in words) [2]: minimal activity | p65 and p38 phosphorylation in WT BMDMs [3]: mild increase in phosphorylation | Effect of mutation mTLR4_K263 on NF-κB activity (in words) [4]: abolished GM-triggered NF-κB activity | NF-κB signaling in RAW-Dual WT cells (in words) [5]: dose-dependent activation of both NF-κB and IRF signaling | NOD1 activation in HEK-Blue reporter cells (in words) [6]: unable to activate NOD1/2 | CD80/86 surface markers in cDC2 population of BMDCs (in words) [7]: upregulates CD80/86 surface marker expressions | Circulating cytokines and chemokines in mice, GM alone [8]: does not significantly alter circulating cytokines and chemokines in mice | Effect of mutation mMD-2_F126 on NF-κB activity (in words) [9]: abrogated NF-κB activation | Immuno-stimulatory activity (TNF-α, IL-6) in RAW264.7 (in words) [10]: dose-dependent immuno-stimulatory activity | Effect of mutation mMD-2_F119 on NF-κB activity (in words) [11]: did not significantly impair the activity of GM | TNF-α induction in BMDMs after polymyxin B neutralization (in words) [12]: unaffected by polymyxin B neutralization | Activity in HEK-Blue mTLR4 reporter cells under polymyxin B titration (in words) ([13]; GM 1 mM, polymyxin B 0, 0.1, 1, 10 kU): unaffected by polymyxin B titration | TLR4 stimulation in HEK-Blue mTLR4 reporter cells (in words) ([13]; disaccharides 0.5 or 1 mM, GM-A and GM-AE 1 mM): stimulate TLR4 | p65 and p38 phosphorylation in Tlr4-/- BMDMs [14]: absence of p65 and p38 phosphorylation | IRF signaling in RAW-Dual WT cells (in words) [15]: dose-dependent activation of both NF-κB and IRF signaling
